In test [1] the target is T1, Solute carrier family 15 member 2 (Rattus norvegicus, UniProt Q63424).
T1 sequence (Q63424 whole entry): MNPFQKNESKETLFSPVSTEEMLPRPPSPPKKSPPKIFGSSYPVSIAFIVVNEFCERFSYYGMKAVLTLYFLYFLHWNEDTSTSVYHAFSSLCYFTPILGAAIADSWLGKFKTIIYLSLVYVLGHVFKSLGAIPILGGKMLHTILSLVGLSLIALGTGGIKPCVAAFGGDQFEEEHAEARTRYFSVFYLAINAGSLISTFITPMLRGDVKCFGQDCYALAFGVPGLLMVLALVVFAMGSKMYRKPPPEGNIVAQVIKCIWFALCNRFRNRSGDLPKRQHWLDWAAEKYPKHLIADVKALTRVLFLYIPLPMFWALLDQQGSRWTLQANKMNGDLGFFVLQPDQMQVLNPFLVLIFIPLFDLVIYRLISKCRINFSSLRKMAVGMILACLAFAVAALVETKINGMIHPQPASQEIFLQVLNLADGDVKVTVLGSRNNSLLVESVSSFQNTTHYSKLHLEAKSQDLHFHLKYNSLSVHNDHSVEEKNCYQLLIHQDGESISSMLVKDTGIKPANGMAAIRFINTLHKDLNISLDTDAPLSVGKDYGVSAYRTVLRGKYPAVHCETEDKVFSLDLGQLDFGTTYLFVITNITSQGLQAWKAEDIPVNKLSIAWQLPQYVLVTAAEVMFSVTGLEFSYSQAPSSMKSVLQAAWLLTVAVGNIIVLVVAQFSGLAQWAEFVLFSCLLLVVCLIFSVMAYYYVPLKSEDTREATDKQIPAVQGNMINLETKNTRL
Put plainly: TP_TRANSPORTER: inhibition of Gly-Sar uptake (pH6.0) in SKPT cells. The class given is functional, cell-based. The essentials:
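Rat SKPT renal proximal tubule cells were seeded and used 4 days later. Cells were given ice-cold washes, lysed and counted by scintillation, with protein by Bradford. Non-saturable uptake was taken with 10 mM Gly-Sar.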

For test [2], the target named is T2, Solute carrier family 15 member 1 (Homo sapiens, UniProt P46059).
T2 sequence (P46059 whole entry): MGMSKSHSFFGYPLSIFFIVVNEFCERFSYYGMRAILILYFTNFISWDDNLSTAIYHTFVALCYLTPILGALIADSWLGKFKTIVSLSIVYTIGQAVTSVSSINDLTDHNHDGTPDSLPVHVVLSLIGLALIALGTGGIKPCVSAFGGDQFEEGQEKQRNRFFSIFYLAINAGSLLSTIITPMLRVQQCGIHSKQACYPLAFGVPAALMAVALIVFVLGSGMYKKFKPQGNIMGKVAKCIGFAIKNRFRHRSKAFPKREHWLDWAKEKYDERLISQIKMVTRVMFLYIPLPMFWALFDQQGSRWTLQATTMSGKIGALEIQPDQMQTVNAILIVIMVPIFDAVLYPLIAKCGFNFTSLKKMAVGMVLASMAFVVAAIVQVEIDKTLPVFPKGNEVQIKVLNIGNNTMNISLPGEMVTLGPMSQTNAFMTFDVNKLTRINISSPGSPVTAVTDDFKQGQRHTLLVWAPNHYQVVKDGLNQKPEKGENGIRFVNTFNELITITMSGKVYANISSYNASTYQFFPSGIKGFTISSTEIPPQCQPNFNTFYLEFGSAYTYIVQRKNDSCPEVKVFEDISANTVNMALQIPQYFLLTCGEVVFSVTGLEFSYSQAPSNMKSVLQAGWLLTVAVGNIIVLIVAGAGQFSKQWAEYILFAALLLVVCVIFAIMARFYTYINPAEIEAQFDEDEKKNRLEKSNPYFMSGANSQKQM
The experiment in a line: TP_TRANSPORTER: inhibition of Gly-Sar uptake (pH6.0) in Caco-2 cells. Format: functional, cell-based.

SMILES strings stand for the structures. Where “and” joins values, the source holds several entries; their conditions need not be identical. Equal values may be shown once. Where only a bound is given, the exact number is not on record here.

As for `CO[C@@]1(NC(=O)CSCC#N)C(=O)N2C(C(=O)O)=C(CSc3nnnn3C)CS[C@@H]21` [CEFMETAZOLE], the figures for the Ki in test [1] and in test [2] were 4.3 mM and 28 mM, respectively.

For the compound `CC1(C)S[C@@H]2[C@H](N)C(=O)N2[C@H]1C(=O)O`, the Ki is 19 mM in test [1] and > 30 mM in test [2]. The like results for `C=N[C@@H](C(=O)N[C@@H]1C(=O)N2[C@@H]1SC(C)(C)[C@@H]2C(=O)O)c1ccccc1` [METAMPICILLIN] were, in that order, 0.73 mM and 12.7 mM. For `CC1=C(C(=O)O)N2C(=O)[C@@H](NC(=O)[C@H](N)c3ccccc3)[C@H]2SC1` [CEPHALEXIN ANHYDROUS], the Ki in test [1] was found to be 0.075 mM. As for `CC(C)(O/N=C(\C(=O)N[C@@H]1C(=O)N2C(C(=O)[O-])=C(C[n+]3ccccc3)CS[C@H]12)c1csc(N)n1)C(=O)O` [CEFTAZIDIME], the Ki in test [1] and in test [2] was > 10 mM in each case. Regarding `CO/N=C(\C(=O)N[C@@H]1C(=O)N2C(C(=O)O)=C(CSc3nc(=O)c(=O)[nH]n3C)CS[C@H]12)c1csc(N)n1` [CEFTRIAXONE], the figures for the Ki in test [1] and in test [2] were > 20 mM and > 30 mM, respectively.

Take `CC1=C(C(=O)O)N2C(=O)[C@@H](NC(=O)[C@H](N)c3ccc(O)cc3)[C@H]2SC1` [CEFADROXIL]: the inhibition constant (Ki) in test [2] came to 7.2 mM.

Consider `Cc1onc(-c2ccccc2)c1C(=O)N[C@@H]1C(=O)N2[C@@H]1SC(C)(C)[C@@H]2C(=O)O` [OXACILLIN], for which the values for the Ki in test [1] and in test [2] were 3.3 mM and 12 mM, respectively.

Regarding `CC1(C)S[C@@H]2[C@H](NC(=O)C3(N)CCCCC3)C(=O)N2[C@H]1C(=O)O` [CYCLACILLIN], the Ki in test [1] came to 0.044 mM; in test [2], 0.5 mM. Turning to `CC(=O)OCC1=C(C(=O)O)N2C(=O)[C@@H](NC(=O)Cc3cccs3)[C@H]2SC1` [CEPHALOTHIN], the Ki was 8.3 mM in test [1] and > 10 mM in test [2]. Take `CO/N=C(\C(=O)N[C@@H]1C(=O)N2C(C(=O)O)=C(COC(N)=O)CS[C@H]12)c1ccco1` [CEFUROXIME]: the Ki is > 0.003 mM and 12.6 mM in test [1]; > 5 mM and 26 mM in test [2].

`CC(=O)OCC1=C(C(=O)O)N2C(=O)[C@@H](NC(=O)CSc3ccncc3)[C@H]2SC1` [CEPHAPIRIN]: the Ki in test [1] and in test [2] was > 10 mM in each case. Regarding `Cc1onc(-c2c(Cl)cccc2Cl)c1C(=O)N[C@@H]1C(=O)N2[C@@H]1SC(C)(C)[C@@H]2C(=O)O` [DICLOXACILLIN], the Ki in test [1] worked out at 0.42 mM; in test [2] it was 7.2 mM. The corresponding values for `CO/N=C(\C(=O)N[C@@H]1C(=O)N2C(C(=O)O)=C(COC(C)=O)CS[C@H]12)c1csc(N)n1` [CEFOTAXIME] are 20 mM and > 30 mM. The corresponding values for `Cn1nnnc1SCC1=C(C(=O)O)N2C(=O)[C@@H](NC(=O)[C@H](O)c3ccccc3)[C@H]2SC1` [CEFAMANDOLE] are 2.8 mM and 8.1 mM. The corresponding values for `CO/N=C(\C(=O)N[C@@H]1C(=O)N2C(C(=O)O)=C(CSc3nc(C)c(CC(=O)O)s3)CS[C@H]12)c1csc(N)n1` [CEFODIZIME] are 9 mM and 22 mM. Consider `CC(=O)OCC1=C(C(=O)O)N2C(=O)[C@@H](N)[C@H]2SC1`, for which the values for the Ki in test [1] and in test [2] were 4.9 mM and > 10 mM, respectively. The corresponding values for `CO[C@@]1(NC(=O)C(C(=O)O)c2ccc(O)cc2)C(=O)N2C(C(=O)O)=C(CSc3nnnn3C)CO[C@@H]21` (some centres undefined) [MOXALACTAM] are 0.087 mM and 12.3 mM.

`NC(=O)c1cc[n+](CC2=C(C(=O)O)N3C(=O)[C@@H](NC(=O)[C@@H](c4ccccc4)S(=O)(=O)[O-])[C@H]3SC2)cc1` [CEFSULODIN]: the Ki in test [1] and in test [2] was > 30 mM each time. For `CC1=C(C(=O)O)N2C(=O)[C@@H](NC(=O)[C@H](N)C3=CCC=CC3)[C@H]2SC1` [CEPHRADINE], the Ki was determined as 0.065 mM in test [1] and 9.8 mM in test [2]. The corresponding values for `CO/N=C(\C(=O)N[C@@H]1C(=O)N2C(C(=O)[O-])=C(C[n+]3cccc4c3CCC4)CS[C@H]12)c1csc(N)n1` [CEFPIROME] are 9.5 mM and > 30 mM. The like results for `CC1(C)S[C@@H]2[C@H](NC(=O)[C@H](N)c3ccc(O)cc3)C(=O)N2[C@H]1C(=O)O` [AMOXICILLIN] were, in that order, 0.43 mM and > 10 mM. The corresponding values for `Cc1onc(-c2ccccc2Cl)c1C(=O)N[C@@H]1C(=O)N2[C@@H]1SC(C)(C)[C@@H]2C(=O)O` [CLOXACILLIN] are 0.95 mM and 3 mM. Consider `Nc1nc(/C(=C/CC(=O)O)C(=O)N[C@@H]2C(=O)N3C(C(=O)O)=CCS[C@H]23)cs1` [CEFTIBUTEN], for which the results for the Ki in test [1] and in test [2] were 0.28 mM and 0.34 mM, respectively. `CC1(C)S[C@@H]2[C@H](NC(=O)Cc3ccccc3)C(=O)N2[C@H]1C(=O)O` [PENICILLIN G]: the Ki in test [2] is > 30 mM.

For `C=CC1=C(C(=O)O)N2C(=O)[C@@H](NC(=O)/C(=N\OCC(=O)O)c3csc(N)n3)[C@H]2SC1` [CEFIXIME], the Ki in test [1] worked out at 2.6 mM; in test [2], 12 mM. The like results for `CO/N=C(\C(=O)N[C@@H]1C(=O)N2C(C(=O)[O-])=C(C[N+]3(C)CCCC3)CS[C@H]12)c1csc(N)n1` were, in that order, 11.4 mM and > 30 mM. Consider `N[C@@H](C(=O)N[C@@H]1C(=O)N2C(C(=O)O)=C(Cl)CS[C@H]12)c1ccccc1` [CEFACLOR ANHYDROUS], for which, in test [2], the Ki was > 10 mM. With `O=C(Cc1cccs1)N[C@@H]1C(=O)N2C(C(=O)[O-])=C(C[n+]3ccccc3)CS[C@H]12` [CEPHALORIDINE], the Ki in test [1] was 8.5 mM; in test [2], > 30 mM.

As usually defined, the Ki is the dissociation constant of the complex between target and ligand, obtained from inhibition or displacement.
